From ChEMBL document CHEMBL1141693, “Discovery of benzoylpiperazines as a novel class of potent and selective GlyT1 inhibitors” (Bioorg Med Chem Lett, 2008)
≈ marks a conversion by molar mass, not a printed value.

How the values were obtained:
[1] = biological target: T1, Sodium- and chloride-dependent glycine transporter 2 (Homo sapiens, UniProt Q9Y345); assay: Inhibition of [3H]glycine uptake at human glycine transporter 2 expressed in CHO cells by scintillation counter; assay type: cell-based
T1 sequence (Q9Y345 whole entry): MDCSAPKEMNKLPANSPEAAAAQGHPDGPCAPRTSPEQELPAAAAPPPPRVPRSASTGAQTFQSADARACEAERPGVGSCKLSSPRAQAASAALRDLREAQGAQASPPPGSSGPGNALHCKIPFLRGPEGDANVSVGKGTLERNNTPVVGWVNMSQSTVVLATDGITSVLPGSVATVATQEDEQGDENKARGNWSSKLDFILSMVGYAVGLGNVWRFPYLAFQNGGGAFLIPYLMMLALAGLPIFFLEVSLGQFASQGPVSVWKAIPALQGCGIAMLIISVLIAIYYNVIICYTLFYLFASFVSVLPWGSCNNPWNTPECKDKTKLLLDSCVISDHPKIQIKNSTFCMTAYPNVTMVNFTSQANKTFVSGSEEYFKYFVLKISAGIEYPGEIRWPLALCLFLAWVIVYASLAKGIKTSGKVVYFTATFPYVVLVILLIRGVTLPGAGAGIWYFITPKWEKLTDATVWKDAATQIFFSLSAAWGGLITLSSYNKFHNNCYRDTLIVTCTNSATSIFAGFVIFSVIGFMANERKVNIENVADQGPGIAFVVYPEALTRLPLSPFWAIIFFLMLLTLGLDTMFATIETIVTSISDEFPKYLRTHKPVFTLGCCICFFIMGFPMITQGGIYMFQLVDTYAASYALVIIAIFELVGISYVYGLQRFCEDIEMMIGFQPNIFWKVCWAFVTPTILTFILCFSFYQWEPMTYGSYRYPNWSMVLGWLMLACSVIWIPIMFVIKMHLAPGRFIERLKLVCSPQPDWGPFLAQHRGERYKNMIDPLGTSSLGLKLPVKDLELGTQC
Outline: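 [³H]-glycine uptake inhibition in cells transfected with human GlyT2 cDNA. EC50 is the average of at least two independent experiments.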

[2] = biological target: T2, Sodium- and chloride-dependent glycine transporter 1 (Homo sapiens, UniProt P48067); assay: Inhibition of [3H]glycine uptake at human glycine transporter 1 expressed in CHO cells by scintillation counter; assay type: cell-based
T2 sequence (P48067 whole entry): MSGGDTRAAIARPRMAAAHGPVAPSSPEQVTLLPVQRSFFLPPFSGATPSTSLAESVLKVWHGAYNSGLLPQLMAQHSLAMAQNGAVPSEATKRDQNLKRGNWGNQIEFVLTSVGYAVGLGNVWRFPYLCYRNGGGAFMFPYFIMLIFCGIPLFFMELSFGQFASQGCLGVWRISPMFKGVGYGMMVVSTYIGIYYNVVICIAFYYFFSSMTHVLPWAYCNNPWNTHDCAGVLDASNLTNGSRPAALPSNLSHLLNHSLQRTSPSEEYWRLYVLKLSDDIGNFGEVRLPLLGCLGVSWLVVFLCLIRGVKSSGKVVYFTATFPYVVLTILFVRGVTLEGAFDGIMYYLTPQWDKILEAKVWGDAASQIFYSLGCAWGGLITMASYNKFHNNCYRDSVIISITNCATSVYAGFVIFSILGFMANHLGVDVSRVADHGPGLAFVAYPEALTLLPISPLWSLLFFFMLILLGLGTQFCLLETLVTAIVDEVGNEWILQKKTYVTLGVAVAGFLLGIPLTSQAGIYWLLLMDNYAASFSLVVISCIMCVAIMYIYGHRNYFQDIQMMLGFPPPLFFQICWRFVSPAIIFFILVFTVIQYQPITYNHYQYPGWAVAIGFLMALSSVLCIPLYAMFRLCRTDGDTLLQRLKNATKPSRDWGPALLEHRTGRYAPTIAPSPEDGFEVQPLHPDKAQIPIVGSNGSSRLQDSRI

[3] = Membrane permeability by PAMPA; assay type: ADME; details: read-out: permeability
Outline: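 PAMPA artificial-membrane permeation, reported as the permeation constant Pe in 10^-6 cm/s.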

Homo sapiens = organism: Homo sapiens; assay: Selectivity ratio of IC50 for human glycine transporter 2 to IC50 for human glycine transporter 1
Outline: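 [³H]-glycine uptake inhibition in cells transfected with human GlyT1 or human GlyT2 cDNA. Each EC50 is the average of at least two independent experiments. Selectivity is the ratio of GlyT2 EC50 to GlyT1 EC50.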

Liver microsomes [4] = assay: Metabolic stability in rat liver microsomes assessed as intrinsic clearance per […] of protein; assay type: ADME, Microsome
Outline: (§1)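 Intrinsic clearance measured in liver microsomes from rat, mouse or human, expressed per mg microsomal protein.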

[5] = Aqueous solubility in phosphate buffer at pH 6.5 by lyophilization solubility assay; assay type: physicochemical
Outline: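 Aqueous solubility was measured at pH 6.5 in a lyophilization solubility assay.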

Liver microsomes [6] = assay: Metabolic stability in human liver microsomes assessed as intrinsic clearance per […] of protein; assay type: ADME, Microsome; outline: as §1

EC50 [1] [µM]	EC50 [2] [µM]	further results	SMILES
1.1	0.078	–	N#Cc1ccc(N2CCN(C(=O)c3cc([N+](=O)[O-])ccc3N3CCOCC3)CC2)cc1
2	0.5	–	CC(=O)c1ccc(N2CCN(C(=O)c3cc([N+](=O)[O-])ccc3N(C)C)CC2)c(F)c1
> 30	7.1	–	O=C(c1cc([N+](=O)[O-])ccc1N1CCOCC1)N1CCN(c2ccccc2C(F)(F)F)CC1
3.3	> 10	–	CC(=O)c1ccc(N2CCN(C(=O)c3cc([N+](=O)[O-])ccc3N)CC2)c(F)c1
13.4	> 10	–	COc1ccccc1N1CCN(C(=O)c2cc([N+](=O)[O-])ccc2N2CCOCC2)CC1
> 30	0.1	Papp [3]: 5.3 ×10⁻⁶ cm/s; Ratio EC50 (Homo sapiens): > 300; clearance (Liver microsomes [4]): 106 µL/min/mg; solubility [5]: 30 µg/mL (≈ 59.5 µM); clearance (Liver microsomes [6]): 43 µL/min/mg	CNS(=O)(=O)c1ccc(N2CCOCC2)c(C(=O)N2CCN(c3ccc(C(C)=O)cc3F)CC2)c1
> 30	0.015	–	CC(=O)c1ccc(N2CCN(C(=O)c3cc(S(C)(=O)=O)ccc3SC(C)C)CC2)c(F)c1
8.3	0.53	–	COc1cccc(N2CCN(C(=O)c3cc([N+](=O)[O-])ccc3N3CCOCC3)CC2)c1
4	1.1	–	Cc1cccc(N2CCN(C(=O)c3cc([N+](=O)[O-])ccc3N3CCOCC3)CC2)c1
0.3	0.4	–	O=C(c1cc([N+](=O)[O-])ccc1N1CCOCC1)N1CCN(c2cccc(C(F)(F)F)c2)CC1
> 30	1.6	–	CCCS(=O)(=O)c1ccc(N2CCOCC2)c(C(=O)N2CCN(c3ccc(C(C)=O)cc3F)CC2)c1
15	0.037	–	O=C(c1cc([N+](=O)[O-])ccc1N1CCOCC1)N1CCN(c2ccc(C(F)(F)F)c(F)c2)CC1
> 30	> 30	–	CC(=O)c1ccc(N2CCN(C(=O)c3cc(C)ccc3N3CCOCC3)CC2)c(F)c1
24.5	32	–	CC(=O)c1ccc(N2CCN(C(=O)c3cccc([N+](=O)[O-])c3)CC2)c(F)c1
3.1	0.7	–	O=C(c1cc([N+](=O)[O-])ccc1N1CCOCC1)N1CCN(c2cccc(Cl)c2)CC1
10	0.002	–	CC(=O)c1ccc(N2CCN(C(=O)c3cc([N+](=O)[O-])ccc3NC(C)C)CC2)c(F)c1
24	0.033	–	O=C(c1cc([N+](=O)[O-])ccc1N1CCOCC1)N1CCN(c2ccc(C(F)(F)F)c(Cl)n2)CC1
> 30	> 30	–	CC(=O)c1ccc(N2CCN(C(=O)c3cc(N)ccc3N3CCOCC3)CC2)c(F)c1
7.7	2.9	–	Cc1ccc(N2CCN(C(=O)c3cc([N+](=O)[O-])ccc3N3CCOCC3)CC2)cc1
> 30	0.12	Papp [3]: 3.3 ×10⁻⁶ cm/s; Ratio EC50 (Homo sapiens): > 250; solubility [5]: 308 µg/mL (≈ 628 µM); clearance (Liver microsomes [6]): 31 µL/min/mg	CC(=O)c1ccc(N2CCN(C(=O)c3cc(S(N)(=O)=O)ccc3N3CCOCC3)CC2)c(F)c1

EC50 [1] [µM]	EC50 [2] [µM]	further results	SMILES
> 30	0.015	–	N#Cc1cc(C(F)(F)F)ccc1N1CCN(C(=O)c2cc([N+](=O)[O-])ccc2N2CCOCC2)CC1
5.1	> 30	Ratio EC50 (Homo sapiens): < 0.2	CC(=O)c1ccc(N2CCN(C(=O)c3cc(Br)ccc3N3CCOCC3)CC2)c(F)c1
–	> 30	–	CC(=O)c1ccc(N2CCN(C(=O)c3ccccc3N3CCOCC3)CC2)c(F)c1
4	0.001	–	CC(=O)c1ccc(N2CCN(C(=O)c3cc([N+](=O)[O-])ccc3N3CCCCC3)CC2)c(F)c1
> 30	0.039	–	CC(=O)c1ccc(N2CCN(C(=O)c3cc(S(C)(=O)=O)ccc3OC(C)C)CC2)c(F)c1
11.4	1.3	–	COc1ccc(N2CCN(C(=O)c3cc([N+](=O)[O-])ccc3N3CCOCC3)CC2)cc1
11.2	1.4	–	O=C(c1cc([N+](=O)[O-])ccc1N1CCOCC1)N1CCN(c2ccccc2Cl)CC1
11	26	Ratio EC50 (Homo sapiens): 0.4	CC(=O)c1ccc(N2CCN(C(=O)c3cc(C(F)(F)F)ccc3N3CCOCC3)CC2)c(F)c1
3.3	0.1	–	O=C(c1cc([N+](=O)[O-])ccc1N1CCOCC1)N1CCN(c2ccc(C(F)(F)F)cc2)CC1
> 30	0.047	–	O=C(c1cc([N+](=O)[O-])ccc1N1CCOCC1)N1CCN(c2ncc(C(F)(F)F)cc2Cl)CC1
8.5	0.002	–	CC(=O)c1ccc(N2CCN(C(=O)c3cc([N+](=O)[O-])ccc3NC3CCCCC3)CC2)c(F)c1
> 30	> 30	–	CC(=O)c1ccc(N2CCN(C(=O)c3cc(S(=O)(=O)Cc4ccccc4)ccc3N3CCOCC3)CC2)c(F)c1
14.2	> 10	–	Cc1ccccc1N1CCN(C(=O)c2cc([N+](=O)[O-])ccc2N2CCOCC2)CC1
4.3	0.03	–	N#Cc1ccc(N2CCN(C(=O)c3cc([N+](=O)[O-])ccc3N3CCOCC3)CC2)c(F)c1
1.17	0.31	–	O=C(c1cc([N+](=O)[O-])ccc1N1CCOCC1)N1CCN(c2ccc(Cl)cc2)CC1
29	0.041	–	O=C(c1cc([N+](=O)[O-])ccc1N1CCOCC1)N1CCN(c2ccc(C(F)(F)F)cc2F)CC1
> 30	0.04	–	CS(=O)(=O)c1ccc(N2CCN(C(=O)c3cc([N+](=O)[O-])ccc3N3CCOCC3)CC2)c(F)c1
–	> 10	–	CC(=O)c1ccc(N2CCN(C(=O)c3cc([N+](=O)[O-])ccc3NCC3CCCCC3)CC2)c(F)c1
1.4	1.9	–	CNc1ccc([N+](=O)[O-])cc1C(=O)N1CCN(c2ccc(C(C)=O)cc2F)CC1
2.1	0.11	–	CS(=O)(=O)c1ccc(N2CCN(C(=O)c3cc([N+](=O)[O-])ccc3N3CCOCC3)CC2)cc1
